Assay results as given in ChEMBL document CHEMBL1148253, “Structure-activity requirements for the antiproliferative effect of troglitazone derivatives mediated by depletion of intracellular calcium” (Bioorg Med Chem Lett, 2004).
Calls of active or inactive are those of the source. The calls are words filed in the database; no cut-off is given here.

Legend:
[1] = Partition coefficient (logP); type: physicochemical; conditions: octanol/water
PC-12 [2] = assay: Tested for the intracellular Ca+2 release in PC12 cells; - = No release; type: functional, cell-based; conditions: Rattus norvegicus
In short: (§1)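 Fluo-4-loaded cells treated with drug at 80 μM for 10 min and monitored for Ca2+ release from intracellular stores. Clotrimazole is the positive control. Scored +, ± or −.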

PC-12 [3] = assay: Phosphorylation of eukaryotic initiation factor 2 alpha (eIF2alpha) in PC12 cells, +/- = Insignificant phosphorylation; type: functional, cell-based; conditions: Rattus norvegicus
In short: (§2)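 Cells treated with drug at 15 μM for 2 h. Extracts western blotted with anti-phospho-Ser51 eIF2α antibody. Tro is the positive control and DMSO the negative control. Scored +, ± or −.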

PC-12 [4] = assay: Concentration required for 50% inhibition of cell proliferation in PC12 cells using sulforhodamine B assay; type: functional, cell-based; conditions: Rattus norvegicus
In short: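 Sulforhodamine B proliferation assay; cells exposed to drug for 5 days across 0.5 to 100 μM. IC50 is the concentration giving 50% inhibition of proliferation.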

PC-12 [5] = assay: Phosphorylation of eukaryotic initiation factor 2 alpha (eIF2alpha) in PC12 cells, + = Phosphorylation; type: functional, cell-based; conditions: Rattus norvegicus; in short: as §2
PC-12 [6] = assay: Tested for the intracellular Ca+2 release in PC12 cells; + = Release; type: functional, cell-based; conditions: Rattus norvegicus; in short: as §1
PC-12 [7] = assay: Phosphorylation of eukaryotic initiation factor 2 alpha (eIF2alpha) in PC12 cells, - = No phosphorylation; type: functional, cell-based; conditions: Rattus norvegicus; in short: as §2
PC-12 [8] = assay: Tested for the intracellular Ca+2 release in PC12 cells; +/- = Insignificant release; type: functional, cell-based; conditions: Rattus norvegicus; in short: as §1

Structure (SMILES)	logP ([1]; read-out: logP)	Activity (PC-12 [2])	Activity (PC-12 [3])	IC50 (PC-12 [4]) [µM]	Activity (PC-12 [5])	Activity (PC-12 [6])	Activity (PC-12 [7])	Activity (PC-12 [8])	logP [1]
O=C1NC(=O)C(Cc2ccc(O)cc2)S1 (stereo unspecified) [GLITAZONE]	1.32	Not toxic	+/-	> 100					
O=C1N=C(O)S/C1=C\c1ccc(OCC2CCCC2)cc1				10	Phosphorylation	Phosphorylation			
Cc1c(C)c2c(c(C)c1O)CCC(C)(COc1ccc(CC3SC(=O)NC3=O)cc1)O2 (stereo unspecified) [TROGLITAZONE]	4.46			15	Active	Active			
O=C1NC(=O)/C(=C/c2ccc(O)cc2)S1	1.05	Not toxic		20			Not toxic		
O=C1NC(=O)C(Cc2ccc(OCC3CCCCO3)cc2)S1 (stereo unspecified)	2.29	Not toxic		> 100			Not toxic		
O=C1N=C(O)S/C1=C\c1ccc(OCC2CCCCO2)cc1 (stereo unspecified)	2.02			22	Phosphorylation	Phosphorylation			
CC(C)COc1ccc(/C=C2\SC(=O)NC2=O)cc1	3.09	Not toxic	+/-	16					
CCOc1ccc(/C=C2\SC(=O)NC2=O)cc1	2.16	Not toxic	+/-	27					
O=C1NC(=O)/C(=C/c2ccc(OCC3CCCC3)cc2)S1	3.21								
CCCOc1ccc(CC2SC(=O)NC2=O)cc1 (stereo unspecified)	2.96	Not toxic	+/-	45					
O=C1NC(=O)C(Cc2ccc(OCC3CC3)cc2)S1 (stereo unspecified)	2.26	Not toxic		> 100			Not toxic		
COc1ccc(CC2SC(=O)NC2=O)cc1 (stereo unspecified)	1.91	Not toxic		> 100			Not toxic		
O=C1NC(=O)C(Cc2ccc(OCc3ccccc3)cc2)S1 (stereo unspecified)	3.67	Not toxic		> 100			Not toxic		
O=C1NC(=O)C(Cc2ccc(OCC3CCC3)cc2)S1 (stereo unspecified)	2.81			> 100		Release	Not toxic		
CCC(C)(C)Oc1ccc(CC2SC(=O)NC2=O)cc1 (stereo unspecified)	3.76			23	Phosphorylation	Phosphorylation			
CCCOc1ccc(/C=C2\SC(=O)NC2=O)cc1	2.69		+/-	7				+/-	

Structure (SMILES)	logP ([1]; read-out: logP)	Activity (PC-12 [2])	Activity (PC-12 [3])	IC50 (PC-12 [4]) [µM]	Activity (PC-12 [5])	Activity (PC-12 [6])	Activity (PC-12 [7])	Activity (PC-12 [8])	logP [1]
O=C1NC(=O)C(Cc2ccc(OCC3CCCC3)cc2)S1 (stereo unspecified)	3.38			25	Phosphorylation	Phosphorylation			
CC(C)COc1ccc(CC2SC(=O)NC2=O)cc1 (stereo unspecified)	3.36			25		Release	Not toxic		
O=C1NC(=O)/C(=C/c2ccc(OCC3CC3)cc2)S1	1.99	Not toxic	+/-	23					
O=C1NC(=O)C(Cc2ccccc2)S1 (stereo unspecified)	1.99	Not toxic		> 100			Not toxic		
O=C1NC(=O)/C(=C/c2ccc(OCC3CCC3)cc2)S1	2.54			13	Phosphorylation	Phosphorylation			
COc1ccc(/C=C2\SC(=O)NC2=O)cc1	1.63	Not toxic		23			Not toxic		
CCOc1ccc(CC2SC(=O)NC2=O)cc1 (stereo unspecified)	2.43	Not toxic	+/-	> 100					
CCC(C)(C)Oc1ccc(/C=C2\SC(=O)NC2=O)cc1	3.49			15	Phosphorylation	Phosphorylation			
Cc1c(C)c2c(c(C)c1O)CCC(C)(COc1ccc(/C=C3/SC(=O)NC3=O)cc1)O2 (stereo unspecified)	5.31			5	Phosphorylation	Phosphorylation			
O=C1N=C(O)S/C1=C\c1ccc(OCC2CCCCC2)cc1	3.66			14	Phosphorylation	Phosphorylation			
O=C1NC(=O)/C(=C/c2ccc(OCc3ccccc3)cc2)S1	3.4								
O=C1N=C(O)S/C1=C\c1ccc(OCc2ccccc2)cc1		Not toxic		15			Not toxic		
CC1(COc2ccc(CC3SC(=O)NC3=O)cc2)CCCCC1 (stereo unspecified) [CIGLITAZONE]				20	Active	Active			5.07
O=C1NC(=O)C(Cc2ccc(OCC3CCCCC3)cc2)S1 (stereo unspecified)	3.94		+/-	26		Release			
O=C1NC(=O)/C(=C/c2ccccc2)S1	1.71	Not toxic		> 100			Not toxic		
